The source of these data is ChEMBL document CHEMBL3244011, “(Aryloxy)[p-(aryloxy)phenyl]- and (aryloxy)[p-(arylthio)phenyl]acetic acids and esters as hypolipidemic agents” (1979).

Common to all, as to assay type: functional
What all share (design): scale not given: the % may be the effect or the level left

Assay [1] deals with Rattus norvegicus. The experiment in a line: Hypolipidemic activity in COBBS-CD rat assessed as reduction in serum sterol level at 0.01% administered with chow diet after 5 days relative to control. A digest of the protocol:
(§1)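 Male COBBS-CD rats, four per treated group and eight per control group. The compound was mixed into ground rat chow at 0.1, 0.03 or 0.01% w/w (about 100, 30 and 10 mg/kg). Control chow received only the mixing solvent (methanol-chloroform 1:3 v/v). Food and water were ad libitum for 5 days, then rats were decapitated and blood collected. Serum sterols were measured by an automated method and expressed relative to controls; ± values are SD.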

Assay [2] deals with Rattus norvegicus. Put plainly: Hypolipidemic activity in COBBS-CD rat assessed as reduction in serum triglyceride level at 0.03% administered with chow diet after 5 days relative to control. A digest of the protocol: (§2)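 The compound was given in ground chow at 0.1, 0.03 or 0.01% w/w (about 100, 30 and 10 mg/kg) to male COBBS-CD rats (n=4; solvent-chow controls n=8) for 5 days ad libitum. Rats were killed by decapitation and blood collected. Serum triglycerides were assayed by an automated method and compared with controls; ± values are SD.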

For assay [3], the system named is Rattus norvegicus. The experiment in a line: Hypolipidemic activity in COBBS-CD rat assessed as reduction in serum triglyceride level at 0.1% administered with chow diet after 5 days relative to control. A digest of the protocol:
as §2

In assay [4] the test system is Rattus norvegicus. Put plainly: Hypolipidemic activity in COBBS-CD rat assessed as reduction in serum triglyceride level at 0.01% administered with chow diet after 5 days relative to control. A digest of the protocol:
as §2

The test system of assay [5] is Rattus norvegicus. Put plainly: Hypolipidemic activity in COBBS-CD rat assessed as reduction in serum sterol level at 0.1% administered with chow diet after 5 days relative to control. A digest of the protocol:
as §1

Assay [6] has as its system Rattus norvegicus. Put plainly: Hypolipidemic activity in COBBS-CD rat assessed as reduction in serum sterol level at 0.03% administered with chow diet after 5 days relative to control. The method, boiled down: as §1

Take `COC(=O)C(Oc1ccc(Cl)c2ccccc12)c1ccc(Oc2ccc(Cl)cc2)cc1` (stereo unspecified): the Activity in the assay on Rattus norvegicus [1] is -18%; in the assay with Rattus norvegicus [2], -8%; in the assay on Rattus norvegicus [3], 32%; in the assay with Rattus norvegicus [4], -15%; in the assay on Rattus norvegicus [5], 11%; in the assay on Rattus norvegicus [6], -3%.
For the compound `COC(=O)C(Oc1ccc(Cl)cc1)c1ccc(Oc2ccc(Cl)cc2)cc1` (stereo unspecified), the Activity with Rattus norvegicus [1] turned out to be 16%; in the assay on Rattus norvegicus [2], 48%; in the assay on Rattus norvegicus [3] it was 56%; in the assay on Rattus norvegicus [4] it was 39%; in the assay with Rattus norvegicus [5], 33%; in the assay with Rattus norvegicus [6], 23%.
In the case of `COC(=O)C(Oc1ccccc1)c1ccc(Oc2ccc(Cl)cc2)cc1` (stereo unspecified), the Activity in the assay on Rattus norvegicus [1] came out at 18%; with Rattus norvegicus [2], 67%; in the assay with Rattus norvegicus [3], 68%; with Rattus norvegicus [4], 77%; in the assay with Rattus norvegicus [5], 31%; in the assay with Rattus norvegicus [6] it was 18%.
As for `COC(=O)C(Oc1ccc(C(C)(C)C)cc1)c1ccc(Oc2ccc(Cl)cc2)cc1` (stereo unspecified), the Activity in the assay with Rattus norvegicus [1] was 27%; in the assay with Rattus norvegicus [2], 53%; with Rattus norvegicus [3], 57%; in the assay on Rattus norvegicus [4] it was 41%; in the assay on Rattus norvegicus [5], 20%; in the assay on Rattus norvegicus [6], 20%.
`COC(=O)C(Oc1cccc(C(C)(C)C)c1)c1ccc(Oc2ccc(Cl)cc2)cc1` (stereo unspecified): the Activity in the assay with Rattus norvegicus [1] came to 23%; in the assay with Rattus norvegicus [2], 49%; with Rattus norvegicus [3] it was 63%; in the assay with Rattus norvegicus [4], 41%; in the assay on Rattus norvegicus [5], 41%; in the assay on Rattus norvegicus [6], 20%.
Consider `COC(=O)C(Oc1ccc(OCc2ccccc2)cc1)c1ccc(Oc2ccc(Cl)cc2)cc1` (stereo unspecified), for which the Activity in the assay with Rattus norvegicus [1] is 13%; with Rattus norvegicus [2], 37%; in the assay with Rattus norvegicus [3] it was 57%; in the assay with Rattus norvegicus [4], 29%; in the assay with Rattus norvegicus [5] it was 30%; with Rattus norvegicus [6], 26%.
In the case of `O=C(O)C(Oc1ccc(Oc2ccccc2)cc1)c1ccc(Oc2ccc(Cl)cc2)cc1` (stereo unspecified), the Activity worked out at 13% in the assay on Rattus norvegicus [1]; 38% with Rattus norvegicus [2]; 54% in the assay on Rattus norvegicus [3]; 53% in the assay with Rattus norvegicus [4]; 33% with Rattus norvegicus [5]; 21% in the assay on Rattus norvegicus [6].
On to `COC(=O)C(Oc1ccc(C(C)(C)C)cc1Cl)c1ccc(Oc2ccc(Cl)cc2)cc1` (stereo unspecified), for which the Activity with Rattus norvegicus [1] was found to be 17%; with Rattus norvegicus [2] it was 50%; in the assay on Rattus norvegicus [3] it was 64%; in the assay with Rattus norvegicus [4] it was 25%; in the assay with Rattus norvegicus [5], 28%; in the assay with Rattus norvegicus [6], 29%.
`COC(=O)C(Oc1cccc2ccccc12)c1ccc(Oc2ccc(Cl)cc2)cc1` (stereo unspecified): the Activity was 36% in the assay with Rattus norvegicus [2], 39% in the assay on Rattus norvegicus [3], 4% in the assay with Rattus norvegicus [5] and 3% with Rattus norvegicus [6].
Take `COC(=O)C(Oc1cccc2c1CCCC2)c1ccc(Oc2ccc(Cl)cc2)cc1` (stereo unspecified): the Activity in the assay with Rattus norvegicus [1] is given as 1%; in the assay on Rattus norvegicus [2], -1%; in the assay with Rattus norvegicus [3], 41%; in the assay on Rattus norvegicus [4], -34%; in the assay on Rattus norvegicus [5], 23%; with Rattus norvegicus [6], 14%.
For `COC(=O)C(Oc1ccc2c(c1)CCC2)c1ccc(Oc2ccc(Cl)cc2)cc1` (stereo unspecified), the Activity in the assay on Rattus norvegicus [1] is reported as 26%; with Rattus norvegicus [2], 51%; with Rattus norvegicus [3], 52%; with Rattus norvegicus [4], 37%; with Rattus norvegicus [5], 25%; in the assay with Rattus norvegicus [6], 30%.
For `COC(=O)C(Oc1ccc2ccccc2c1)c1ccc(Oc2ccc(Cl)cc2)cc1` (stereo unspecified), the Activity with Rattus norvegicus [1] is reported as 10%; with Rattus norvegicus [2], 44%; in the assay with Rattus norvegicus [3], 55%; in the assay with Rattus norvegicus [4], 32%; with Rattus norvegicus [5], 32%; in the assay with Rattus norvegicus [6], 15%.
Regarding `COC(=O)C(Oc1ccc2c(c1)CCCC2)c1ccc(Oc2ccc(Cl)cc2)cc1` (stereo unspecified), the Activity in the assay on Rattus norvegicus [1] came to 24%; in the assay with Rattus norvegicus [2], 35%; with Rattus norvegicus [3], 47%; with Rattus norvegicus [4] it was 8%; with Rattus norvegicus [5] it was 42%; in the assay on Rattus norvegicus [6] it was 26%.
Take `COC(=O)C(Oc1ccc(Cl)c2c1CCCC2)c1ccc(Oc2ccc(Cl)cc2)cc1` (stereo unspecified): the Activity in the assay on Rattus norvegicus [1] is recorded as -1%; in the assay on Rattus norvegicus [2], 28%; with Rattus norvegicus [3], 54%; in the assay with Rattus norvegicus [4], 24%; in the assay on Rattus norvegicus [5] it was 25%; in the assay on Rattus norvegicus [6] it was 30%.
In the case of `COC(=O)C(Oc1ccc(C2(C)CCCCC2)cc1)c1ccc(Oc2ccc(Cl)cc2)cc1` (stereo unspecified), the Activity is 26% with Rattus norvegicus [1]; 70% in the assay on Rattus norvegicus [2]; 65% in the assay on Rattus norvegicus [3]; 64% in the assay on Rattus norvegicus [4]; 18% with Rattus norvegicus [5]; 13% in the assay on Rattus norvegicus [6].
For `COC(=O)C(Oc1ccc(C23CC4CC(CC(C4)C2)C3)cc1)c1ccc(Oc2ccc(Cl)cc2)cc1` (stereo unspecified), the Activity with Rattus norvegicus [1] came to 14%; in the assay on Rattus norvegicus [2], 29%; in the assay with Rattus norvegicus [3], 17%; with Rattus norvegicus [4], 11%; in the assay with Rattus norvegicus [5], 3%; with Rattus norvegicus [6] it was 16%.
Regarding `O=C(O)C(Oc1ccc(Cl)cc1)c1ccc(Oc2ccc(Cl)cc2)cc1` (stereo unspecified), the Activity in the assay with Rattus norvegicus [1] turned out to be 12%; in the assay on Rattus norvegicus [2] it was 50%; with Rattus norvegicus [3] it was 60%; in the assay with Rattus norvegicus [4] it was 34%; with Rattus norvegicus [5], 31%; with Rattus norvegicus [6], 23%.
Consider `COC(=O)C(Oc1ccc(F)cc1)c1ccc(Oc2ccc(C#N)cc2)cc1` (stereo unspecified), for which the Activity in the assay with Rattus norvegicus [1] is 13%; in the assay on Rattus norvegicus [2] it was 31%; in the assay with Rattus norvegicus [3] it was 60%; in the assay on Rattus norvegicus [4] it was 38%; in the assay with Rattus norvegicus [5], 33%; with Rattus norvegicus [6], 19%.
For the compound `COC(=O)C(Oc1ccc(C(C)(C)C)cc1)c1ccc(Oc2ccc(NC(C)=O)cc2)cc1` (stereo unspecified), the Activity in the assay with Rattus norvegicus [1] stood at 5%; in the assay on Rattus norvegicus [2] it was 50%; in the assay on Rattus norvegicus [3], 55%; in the assay with Rattus norvegicus [4], 44%; in the assay on Rattus norvegicus [5], 16%; in the assay with Rattus norvegicus [6], 18%.
As for `O=C(O)C(Oc1ccccc1)c1ccc(Oc2ccccc2)cc1` (stereo unspecified), the Activity in the assay on Rattus norvegicus [1] was found to be 21%; in the assay with Rattus norvegicus [2] it was 37%; in the assay on Rattus norvegicus [3] it was 51%; in the assay with Rattus norvegicus [4], 3%; in the assay with Rattus norvegicus [5], 22%; with Rattus norvegicus [6], 15%.
With `COC(=O)C(Oc1ccc(C(C)(C)C)cc1)c1ccc(Oc2ccc(Cl)c3ccccc23)cc1` (stereo unspecified), the Activity in the assay with Rattus norvegicus [1] was 16%; in the assay on Rattus norvegicus [2] it was 39%; in the assay with Rattus norvegicus [3], 56%; in the assay on Rattus norvegicus [4] it was 29%; in the assay on Rattus norvegicus [5], 23%; in the assay on Rattus norvegicus [6], 24%.
Regarding `COC(=O)C(Oc1ccc(F)cc1)c1ccc(Oc2cccc(C(F)(F)F)c2)cc1` (stereo unspecified), the Activity in the assay on Rattus norvegicus [1] stood at 4%; in the assay with Rattus norvegicus [2] it was 27%; in the assay on Rattus norvegicus [3], 48%; in the assay on Rattus norvegicus [4] it was 45%; in the assay with Rattus norvegicus [5] it was 32%; with Rattus norvegicus [6], 6%.
For the compound `COC(=O)C(Oc1cccc(C(F)(F)F)c1)c1ccc(Oc2ccc(C(C)(C)C)cc2)cc1` (stereo unspecified), the Activity is recorded as -5% in the assay on Rattus norvegicus [1]; -18% in the assay with Rattus norvegicus [2]; 19% in the assay with Rattus norvegicus [3]; -12% with Rattus norvegicus [4]; 13% in the assay on Rattus norvegicus [5]; -4% in the assay with Rattus norvegicus [6].
On to `COC(=O)C(Oc1ccc(C2CCCCC2)cc1)c1ccc(Oc2ccc(C(C)(C)C)cc2)cc1` (stereo unspecified), for which the Activity with Rattus norvegicus [1] was -5%; in the assay on Rattus norvegicus [2], 49%; with Rattus norvegicus [3], 52%; with Rattus norvegicus [4] it was 29%; in the assay on Rattus norvegicus [5], 33%; in the assay on Rattus norvegicus [6], 16%.
On to `COC(=O)C(Oc1ccc(Cl)cc1)c1ccc(Sc2ccc(Cl)cc2)cc1` (stereo unspecified), for which the Activity in the assay with Rattus norvegicus [1] amounted to 17%; with Rattus norvegicus [2] it was 62%; in the assay with Rattus norvegicus [3], 64%; in the assay with Rattus norvegicus [4], 66%; in the assay with Rattus norvegicus [5], 25%; with Rattus norvegicus [6], 25%.
Turning to `COC(=O)C(Oc1ccc(C(C)(C)C)cc1)c1ccc(Sc2ccc(Cl)cc2)cc1` (stereo unspecified), the Activity is recorded as 10% in the assay with Rattus norvegicus [1]; 56% with Rattus norvegicus [2]; 59% with Rattus norvegicus [3]; 45% in the assay on Rattus norvegicus [4]; 12% in the assay on Rattus norvegicus [5]; 27% with Rattus norvegicus [6].
With `COC(=O)C(Oc1ccc(Cl)cc1)(C(=O)OC)c1ccc(Oc2ccc(Cl)cc2)cc1`, the Activity is given as 9% in the assay on Rattus norvegicus [1]; 48% in the assay on Rattus norvegicus [2]; 63% with Rattus norvegicus [3]; -2% with Rattus norvegicus [4]; 32% with Rattus norvegicus [5]; 25% with Rattus norvegicus [6].
Regarding `COC(=O)C(Oc1ccc(Cl)cc1)c1ccc([S+]([O-])c2ccc(Cl)cc2)cc1` (stereo unspecified), the Activity with Rattus norvegicus [1] is 15%; in the assay with Rattus norvegicus [2], 35%; in the assay with Rattus norvegicus [3] it was 55%; with Rattus norvegicus [4], 12%; in the assay with Rattus norvegicus [5], 31%; in the assay on Rattus norvegicus [6], 11%.
